Bioassay records from PubChem.
TbHK1 inh: Trypanosoma brucei hexokinase 1 inhibitors, primary screen, biochemical, G6PDH-coupled NADH absorbance, MLSCN library; recombinant TbHK1, G6PDH-coupled NADH A340; inhibition, % at 10 µM; AID 1430, 2008; hexokinase 1 [Trypanosoma brucei]; hit rate 0.11% among 220,000;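 active = inhibition of 50% or more in the single-dose primary screen; inactive = inhibition below 50%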
Hck-Nef inh: inhibitors of Nef-activated human Hck kinase, primary screen, biochemical, Z-Lyte FRET, 384-well, Hck-YEEI | hit rate 0.68% among 220,000 | Recombinant Hck-YEEI plus Nef, Z-Lyte FRET kinase assay | inhibition, % at 20 µM | Tyrosine-protein kinase HCK (Homo sapiens), P08631;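 active = Hck-Nef kinase inhibition above about 50%, limit read from the data; inactive = inhibition below that limit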;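 note: 0% = DMSO with Hck plus Nef and 100% = Hck alone without Nef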
RanGTP-Impb inh: inhibitors of RanGTP-importin-beta interaction, primary screen, biochemical, FRET, CFP-Ran, YFP-importin-beta, homogeneous; cell-free CFP-Ran/YFP-importin-beta FRET ratio; Ran GTPase (GTP-bound) - importin-beta complex; inhibition, % (no concentration beside the values); hit rate 1.1% among 300,000;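 active = more than half of the replicate wells show a fall in the fluorescence ratio signal beyond about 16%, limit read from the data, passing the limit was not always enough; inconclusive = exactly half of the replicate wells pass the set limit; inactive = fewer than half of replicates pass the limit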;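 note: 0% = DMSO wells and 100% = Ran loaded with GDP instead of GTP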
Runt-CBFb FRET: inhibitors of RUNX1 Runt–CBFb binding, primary screen, biochemical, FRET, Cerulean-Runt, Venus-CBFb, uHTS; Runt-related transcription factor 1 (Homo sapiens) + Core-binding factor subunit beta …; Cerulean-Runt/Venus-CBFb FRET ratio 530/480, 1 h; inhibition, % at 20 µM; hit rate 0.46% among 220,000;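 active = inhibition over about 50% at 20 µM in the single-dose screen, limit read from the data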;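 note: 0% = DMSO wells and 100% = excess unlabeled CBFb competitor control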
Target sequence (Q01196 whole entry, looked up): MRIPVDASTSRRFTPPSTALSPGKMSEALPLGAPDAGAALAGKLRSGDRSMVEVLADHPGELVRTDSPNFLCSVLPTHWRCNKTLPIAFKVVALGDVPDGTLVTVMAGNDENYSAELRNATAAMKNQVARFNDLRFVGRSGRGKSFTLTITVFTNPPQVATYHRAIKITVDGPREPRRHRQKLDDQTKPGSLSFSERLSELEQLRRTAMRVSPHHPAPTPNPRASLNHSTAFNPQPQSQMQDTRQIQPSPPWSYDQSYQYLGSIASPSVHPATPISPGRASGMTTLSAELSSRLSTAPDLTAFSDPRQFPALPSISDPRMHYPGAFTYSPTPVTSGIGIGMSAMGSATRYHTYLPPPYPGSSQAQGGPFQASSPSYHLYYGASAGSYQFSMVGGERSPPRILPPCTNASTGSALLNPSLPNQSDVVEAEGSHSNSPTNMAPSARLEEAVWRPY
Target sequence (Q13951 whole entry, looked up): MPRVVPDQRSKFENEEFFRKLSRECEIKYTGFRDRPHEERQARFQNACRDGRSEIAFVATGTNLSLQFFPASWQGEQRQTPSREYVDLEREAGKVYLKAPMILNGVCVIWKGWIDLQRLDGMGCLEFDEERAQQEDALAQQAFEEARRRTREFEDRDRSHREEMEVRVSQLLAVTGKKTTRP
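Doses: 20 µM compound in 1% DMSO | Material: Cerulean-labeled Runt domain protein | Amount: Each fluorescent fusion protein 100 nM | Schedule: Two 1 h room-temperature incubations shielded from light | Measured by: FRET fluorescence | Evaluation: Loss of energy transfer signal | Controls: Unlabeled CBFb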
14-3-3 Bad inh: inhibitors of 14-3-3 zeta/Bad binding, primary screen, biochemical, TR-FRET, bovine 14-3-3 zeta; 14-3-3 protein zeta/delta (Bos taurus), P63103; TR-FRET 14-3-3zeta/Dy647-pBad peptide displacement, 1 h; inhibition, % at 21.7 µM; hit rate 0.71% among 220,000; AID 781, 2007;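 active = inhibition above about 70%, limit read from the data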;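 note: 0% = full 14-3-3 plus peptide FRET controls and 100% = background without 14-3-3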
Runt-SMMHC FRET: inhibitors of RUNX1 Runt–CBFb-SMMHC binding, primary screen, biochemical, FRET, Cerulean-Runt, Venus-CBFb-SMMHC, uHTS; Runt-related transcription factor 1 (Homo sapiens) + Core-binding factor subunit beta …; Cerulean-Runt/Venus-CBFb-SMMHC FRET ratio 530/480, 1 h; inhibition, % at 20 µM; hit rate 0.74% among 220,000; AID 1434, 2008;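 active = mean inhibition across duplicate retests at 20 µM reaching about 50%, limit read from the data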;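 note: 0% = DMSO wells and 100% = wells with excess untagged CBFb-SMMHC; inhibitors lower the FRET ratio by blocking Runt binding to CBFb-SMMHC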
Active calls of the source: *; ? = inconclusive; · = no result given; + = active, no number; [ ] = another dose, or the depositor's remark. Hits are enriched below; roughly 2.2% of the tested compounds scored in any of these assays.

SMILES	TbHK1 inh	Hck-Nef inh	RanGTP-Impb inh	Runt-CBFb FRET	14-3-3 Bad inh	Runt-SMMHC FRET
CCOc1ccccc1CNC(=O)CCNS(=O)(=O)c1ccc2[nH]c(=O)oc2c1	·	·	2.2	·	·	·
Oc1c(Cl)cc(Cl)cc1CNn1cnnc1	-2.7	17.0	0.0	25.2	-2.6	4.1
O=C(Nc1nc(-c2cccnc2)cs1)c1cccc([N+](=O)[O-])c1	-3.8	21.3	-2.0	1.5	79.2*	2.1
O=c1nc(Nc2ccc(Br)cc2)sc2ccc([N+](=O)[O-])cc12	11.1	30.3	-2.5	8.8	94.5*	6.3
O=C(Nc1nc2c(s1)CN(Cc1ccccc1)CC2)c1c(F)cccc1F	-12.5	18.7	-1.1	49.9	-1.8	98.0*
COc1ccc2c(c1O)-c1ccccc1CCN(C)C2	-2.6	5.1	1.8	2.5	-1.0	2.3
COc1ccccc1-n1cnc2cc(NCc3cccs3)ccc21	38.7	-21.6	?	21.1	4.4	2.3
Cc1ccccc1CN(C)C(=O)CNC(=O)c1ccc2ccccc2c1	·	·	3.7	·	·	·
COc1ccccc1CNC(=O)/C=C/c1ccc(S(=O)(=O)N2CCOCC2)cc1	2.1	16.3	2.7	-1.4	-5.9	1.4
C#CCOCCOCCOCCNc1nc(N2CCN(C(=O)[C@H](C)n3cc(CCCN=C(N)N)nn3)CC2)nc(N2CCN(C(=O)[C@H](C)n3cc(CCCN=C(N)N)nn3)CC2)n1	3.1	-1.0	0.3	-0.4	10.7	1.9
O=C(Nc1nc(-c2cccnc2)cs1)c1ccccc1[N+](=O)[O-]	-4.2	27.0	17.9*	2.0	-0.4	-0.6
COc1ccc(C(=O)NNC2=CC(=O)CC(C)(C)C2)cc1	15.8	-0.9	33.2*	3.2	34.1	1.6
CCOC(=O)c1c(NC(=O)CC)sc2c1CCN(Cc1ccccc1)C2	·	·	89.0*	·	·	·
N#Cc1cc2c(=O)n3ccccc3nc2n(-c2ccc(Cl)cc2)c1=O	-6.5	173.2*	·	46.8	-2.1	89.6*
Cc1cc(NC(=O)CSc2nccn2-c2cccc(Cl)c2)no1	·	·	5.1	·	·	·
COc1ccccc1N1CCN(CCCCOc2cccc3ccccc23)CC1	9.8	-26.7	1.3	-2.2	29.2	-0.7
CCOc1ccc(N=c2oc3cc(O)ccc3cc2C(=O)NCC2CCCO2)cc1 (stereo not given)	-16.3	35.3	184.1*	120.9*	9.7	105.5*
CN1CCc2c(sc(N)c2C(=O)O)C1	1.1	-11.7	50.1*	75.0*	-1.2	143.6*
COc1cc(C2C3=C(CC(C)(C)CC3=O)N(C)C3=C2C(=O)CC(C)(C)C3)ccc1O	·	·	10.6	·	·	·
COC(=O)c1cc2c(-c3ccccc3)c(C)c3ccccn3c-2c1C(=O)OC	-32.5	6.1	27.1*	9.2	-13.1	8.9
COc1cc(/C=N/N2CCN(Cc3ccccc3)CC2)cc(OC)c1OC(C)=O	·	·	1.4	·	·	·
O=C(O)c1cccc(-n2cccc2/C=C2\NC(=O)N(Cc3ccc(F)cc3)C2=O)c1	9.3	11.0	1.6	22.4	39.8	15.1
CCN1CCN(Cc2c(O)ccc3c(C)cc(=O)oc23)CC1	·	·	4.8	·	·	·
C/C=C/c1ccc(OCC(=O)N2CCc3cc(OC)c(OC)cc3C2)c(OC)c1	·	·	-0.6	·	·	·
O=C(Nc1ccc(OC(F)F)cc1)c1ncc(Cl)c(Cl)c1Cl	-2.0	22.0	0.3	0.2	98.2*	-0.5
SMILES	TbHK1 inh	Hck-Nef inh	RanGTP-Impb inh	Runt-CBFb FRET	14-3-3 Bad inh	Runt-SMMHC FRET
COC(=O)c1c(NC(=O)CN2CCN(c3ncccn3)CC2)sc(C(N)=O)c1C	·	·	-1.2	·	·	·
CCCCNC(=O)CCCCn1c(=S)[nH]c2c([nH]c3ccc(OC)cc32)c1=O	10.6	38.5	-2.6	2.8	-0.8	6.0
CCOC(=O)N1CCC(NC(=O)CC2C(=O)NCCN2Cc2cccc(F)c2F)CC1 (stereo not given)	·	·	3.8	·	·	·
CC(=O)c1cc2ccc(O)cc2oc1=O	-8.6	+	148.4*	9.8	6.8	81.2*
COc1cc(C(=O)Nc2ccc(NC(C)=O)cc2)ccc1OCc1ccccc1	-3.5	23.0	2.1	-1.0	2.3	1.9
CCCc1cc(=O)oc2c3c(c(Cl)cc12)OCN(CCCO)C3	·	·	62.2*	·	·	·
COc1ccc(N2C(=O)C(CC(N)=O)N(NC(=O)c3cccc(OC)c3)C2=S)cc1 (stereo not given)	0.9	20.0	6.1	1.8	-6.9	-3.9
Cc1ccc2nc3c(cc2c1)c(NS(=O)(=O)c1ccccc1)nn3CC(C)C	-10.0	10.6	-2.9	-6.7	-10.9	-19.4
Cc1cccc(OCC(=O)N(C)CCc2ccccn2)c1	10.0	-21.2	5.1	-2.7	71.2*	1.0
N=c1c(C(=O)NC2CCCCC2)cc2c(=O)n3ccccc3nc2n1Cc1cccnc1	·	·	+	·	·	·
O=c1oc2c(CN3CCOCC3)c(O)ccc2c2c1CCC2	-34.4	85.5*	·	20.6	·	54.1*
CCOC(=O)c1c(NC(=O)C(C)Sc2cccc[n+]2[O-])sc2c1CCN(Cc1ccccc1)C2 (stereo not given)	-14.6	4.8	·	111.6*	-1.8	81.1*
c1cc2ccc3ccc(CN4CCOCC4)c4ccc(c1)c2c34	-37.9	0.2	45.1*	·	84.8*[fluorescence artefact?]	10.0
CCOc1ccccc1N/C(=C(/C(Cl)=C(Cl)Cl)[N+](=O)[O-])n1cncn1	-16.3	-0.1	·	-2.9	73.8*	-7.6
C=CCN1C=C/C(=C\C=C(C#N)C#N)c2ccccc21	36.6	-0.2	-6.5	-0.2	-9.8	14.6
COc1cccc(C(C(=O)NC(C)(C)C)N(CC(C)C)C(=O)CCC(=O)Nc2cc(C)on2)c1OC (stereo not given)	-1.6	24.8	1.2	-3.4	-1.3	2.7
N#C/C(=C/c1ccc(N2CCCCCC2)o1)c1ccc(Cl)cc1	11.1	-25.6	33.3*	28.4	-3.5	26.0
COc1cc(/C=C/C(=O)NCCN2CCOCC2)cc(OC)c1OC	20.4	2.9	4.4	0.7	-18.1	0.3
Cc1ccc(NC(=O)CCC(=O)NNC(=O)NC2CCCCC2)c(C)c1	-3.7	0.5	-1.4	-0.3	-4.7	4.1
COc1ccc(CC(=O)NNC(=O)c2cccnc2)cc1OC	-3.1	24.9	-0.6	0.4	-7.1	-2.7
O=C(NCCc1ccccc1)c1ccc2nc(-c3ccco3)c(-c3ccco3)nc2c1	-8.7	15.2	39.3*	2.0	17.9	-44.8
